Activity calls are given as the source filed them. The calls are words filed in the database; no cut-off is given here.
Tests used:
P2Y purinoceptor 1 [1] = target: T1, P2Y purinoceptor 1 (Homo sapiens, UniProt P47900); assay: Accumulation of inositol phosphate in 1321N1 astrocytoma cells expressing human P2Y1 purinoceptor; type: cell-based
In short: (§1)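 Inositol phosphate accumulation measured in 1321N1 human astrocytoma cells stably expressing human P2Y1, P2Y2, P2Y4 or P2Y11 receptor. Full concentration–effect curves, repeated in at least three separate experiments run in duplicate or triplicate. EC50 from four-parameter logistic fit. Relative efficacy (%) taken against a maximal effective concentration of UTP or UDP in the same experiment.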

[2] = target: P2Y purinoceptor 4 (Homo sapiens) (UniProt P51582); assay: Agonist activity by measuring the agonist potencies of the corresponding ribose- containing nucleotides, for the receptor subtype human P2Y purinoceptor 4; No effect as either agonist or antagonist at 10 uM; type: functional; in short: as §1
P2Y purinoceptor 4 (Homo sapiens), sequence (P51582 whole entry): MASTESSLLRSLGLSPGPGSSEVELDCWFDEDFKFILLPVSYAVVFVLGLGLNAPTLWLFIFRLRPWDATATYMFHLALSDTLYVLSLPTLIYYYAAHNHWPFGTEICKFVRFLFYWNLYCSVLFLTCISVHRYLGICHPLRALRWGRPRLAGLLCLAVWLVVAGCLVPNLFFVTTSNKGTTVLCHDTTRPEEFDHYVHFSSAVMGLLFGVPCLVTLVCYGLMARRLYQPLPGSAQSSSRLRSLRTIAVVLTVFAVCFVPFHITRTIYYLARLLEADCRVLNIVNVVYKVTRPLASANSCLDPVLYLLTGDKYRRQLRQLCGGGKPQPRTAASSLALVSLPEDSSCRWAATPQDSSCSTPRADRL

P2Y purinoceptor 2 [3] = target: T2, P2Y purinoceptor 2 (Homo sapiens, UniProt P41231); assay: (§2) Agonist activity by measuring inositol phosphate accumulation in 1321N1 human astrocytoma cells stably expressing human P2Y purinoceptor 2; type: functional; in short: as §1
T2 sequence (P41231 whole entry): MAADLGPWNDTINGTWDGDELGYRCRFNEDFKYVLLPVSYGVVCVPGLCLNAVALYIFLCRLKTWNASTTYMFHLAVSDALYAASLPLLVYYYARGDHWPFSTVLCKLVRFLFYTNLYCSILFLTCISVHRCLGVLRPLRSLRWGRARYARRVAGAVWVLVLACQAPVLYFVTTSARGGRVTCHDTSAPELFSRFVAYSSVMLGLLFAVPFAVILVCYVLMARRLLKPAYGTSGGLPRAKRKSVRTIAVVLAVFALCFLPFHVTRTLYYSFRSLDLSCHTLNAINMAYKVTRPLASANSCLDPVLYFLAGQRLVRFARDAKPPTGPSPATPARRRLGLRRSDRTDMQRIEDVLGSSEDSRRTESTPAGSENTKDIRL

[4] = target: T3, P2Y purinoceptor 11 (Homo sapiens) (UniProt Q96G91); assay: Agonist activity by measuring inositol phosphate accumulation in 1321N1 human astrocytoma cells stably expressing human P2Y purinoceptor 11; No effect as either agonist or antagonist at 10 uM; type: functional; in short: as §1
T3 sequence (whole entry): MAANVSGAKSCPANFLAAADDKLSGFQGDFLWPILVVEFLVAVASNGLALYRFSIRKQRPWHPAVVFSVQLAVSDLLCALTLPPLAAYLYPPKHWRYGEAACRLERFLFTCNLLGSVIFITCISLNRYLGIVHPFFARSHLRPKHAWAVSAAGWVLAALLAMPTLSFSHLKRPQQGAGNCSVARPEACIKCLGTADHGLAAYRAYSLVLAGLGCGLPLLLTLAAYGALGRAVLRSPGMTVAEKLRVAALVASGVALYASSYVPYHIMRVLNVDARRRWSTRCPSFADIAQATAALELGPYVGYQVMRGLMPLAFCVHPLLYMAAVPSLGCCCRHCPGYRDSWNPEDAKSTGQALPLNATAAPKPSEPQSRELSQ

P2Y purinoceptor 1 [5] = target: P2Y purinoceptor 1 (Meleagris gallopavo, UniProt P49652); assay: Activation of Purinoceptor P2Y1-mediated phospholipase C in turkey erythrocyte membranes; type: cell membranes
P2Y purinoceptor 1 (Meleagris gallopavo, UniProt P49652), sequence (P49652 whole entry): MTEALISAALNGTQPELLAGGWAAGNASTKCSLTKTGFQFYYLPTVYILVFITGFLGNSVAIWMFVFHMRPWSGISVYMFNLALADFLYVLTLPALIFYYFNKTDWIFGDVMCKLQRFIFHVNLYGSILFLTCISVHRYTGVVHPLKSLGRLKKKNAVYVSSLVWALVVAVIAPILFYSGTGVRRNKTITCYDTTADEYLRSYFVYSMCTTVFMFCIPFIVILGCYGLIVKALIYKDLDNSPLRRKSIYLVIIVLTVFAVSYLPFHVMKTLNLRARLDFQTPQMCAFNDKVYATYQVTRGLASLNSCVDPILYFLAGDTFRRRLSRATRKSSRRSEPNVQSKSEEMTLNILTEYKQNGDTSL
In short: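 Turkey erythrocytes labelled 18–24 h at 37 °C with 2-[3H]myo-inositol in inositol-free DMEM. Total [3H]inositol phosphates separated by anion exchange. EC50 from four-parameter logistic fit, at least three experiments.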

P2Y purinoceptor 2 [6] = target: T2, P2Y purinoceptor 2; assay: Agonist activity by measuring inositol phosphate accumulation in 1321N1 human astrocytoma cells stably expressing human P2Y purinoceptor 2; No effect as either agonist or antagonist at 10 uM; type: functional
[7] = target: P2Y purinoceptor 4 (Homo sapiens) (UniProt P51582); assay: Agonist activity by measuring inositol phosphate accumulation in 1321N1 human astrocytoma cells stably expressing human P2Y purinoceptor 4; No effect as either agonist or antagonist at 10 uM; type: functional; in short: as §1
[8] = target: P2Y purinoceptor 1 (Meleagris gallopavo) (UniProt P49652); assay: Agonist activity by measuring Purinoceptor P2Y1-promoted phospholipase C activity in turkey erythrocyte membranes; No effect as either agonist or antagonist at 10 uM; type: functional, cell membranes
P2Y purinoceptor 1 (Meleagris gallopavo), sequence (P49652 whole entry): as above
In short: (§3)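 Turkey erythrocytes labelled 18–24 h at 37 °C with 2-[3H]myo-inositol in inositol-free DMEM. Ghosts (about 175 μg protein) incubated 5 min at 30 °C in pH 7.0 Hepes/KCl buffer with EGTA, CaCl2 and MgSO4, plus 1 μM GTPγS and the agonist. Total [3H]inositol phosphates separated by anion exchange. EC50 from four-parameter logistic fit, at least three experiments.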

P2Y purinoceptor 1 [9] = target: T1, P2Y purinoceptor 1; assay: Agonist activity by measuring inositol phosphate accumulation in 1321N1 human astrocytoma cells stably expressing human P2Y purinoceptor 1; No effect as either agonist or antagonist at 10 uM; type: functional; in short: as §1
P2Y purinoceptor 2 [10] = target: T2, P2Y purinoceptor 2; assay: as §2; type: functional; in short: as §1; remark: listed apart in the source
Rattus norvegicus = species on record: Rattus norvegicus; assay: Hydrolysis rate of compound as substrate of purified recombinant rat Ecto-5'-nucleotidase; type: functional; design: scale not given: the % may be the effect or the level left
In short: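 Purified baculovirus-expressed rat ecto-5′-nucleotidase (0.5 μg) incubated 10 min at 37 °C with 100 μM (final) substrate in Tris-buffered saline containing 0.4 mM MgCl2, pH 7.4. Reaction stopped with 5% TCA. Released inorganic phosphate measured by the Lanzetta method. Activity expressed relative to AMP (100%). Two experiments, each in duplicate.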

[11] = target: P2Y purinoceptor 1 (Meleagris gallopavo) (UniProt P49652); assay: Agonist activity by measuring Purinoceptor P2Y1-promoted phospholipase C activity in turkey erythrocyte membranes; NE means no effect.; type: functional, cell membranes; in short: as §3

T1 sequence (P47900 whole entry): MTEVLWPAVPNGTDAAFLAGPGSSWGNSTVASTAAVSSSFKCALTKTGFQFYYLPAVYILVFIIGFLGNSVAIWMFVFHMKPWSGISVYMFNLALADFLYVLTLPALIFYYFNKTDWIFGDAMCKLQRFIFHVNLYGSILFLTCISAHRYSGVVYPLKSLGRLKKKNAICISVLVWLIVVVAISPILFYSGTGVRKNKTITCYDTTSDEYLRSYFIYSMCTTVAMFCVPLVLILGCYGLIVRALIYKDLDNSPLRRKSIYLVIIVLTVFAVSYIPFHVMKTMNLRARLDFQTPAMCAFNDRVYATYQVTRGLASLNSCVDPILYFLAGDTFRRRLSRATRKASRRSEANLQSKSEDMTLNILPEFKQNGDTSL

Row | SMILES | EC50 (P2Y purinoceptor 1 [1]) | EC50 (P2Y purinoceptor 1 [5]) | also measured
1 | CSc1nc(N)c2ncn([C@@H]3O[C@H](COP(=O)(O)OP(=O)(O)OP(=O)(O)O)[C@@H](O)[C@H]3O)c2n1 | 34 nM | – | –
2 | CSc1nc(N)c2ncn([C@H]3[C@H](O)[C@H](O)[C@@]4(COP(=O)(O)OP(=O)(O)O)C[C@@H]34)c2n1 | 0.4 nM | 0.88 nM | NE [2]: inactive; % of maximal effect (P2Y purinoceptor 2 [3]): 54%; NE [4]: inactive
3 | Nc1ncnc2c1ncn2C1C(O)C(O)[C@@]2(COP(=O)(O)OP(=O)(O)CP(=O)(O)O)C[C@H]12 (stereo not given in full) | 158 nM | 11300 nM | NE (P2Y purinoceptor 2 [6]): inactive; NE [7]: inactive
4 | Nc1nc(Cl)nc2c1ncn2[C@@H]1O[C@H](COP(=O)(O)O)[C@@H](O)[C@H]1O | – | – | NE [8]: inactive; NE (P2Y purinoceptor 1 [9]): inactive
5 | CSc1nc(N)c2ncn(C3C(O)C(O)[C@@]4(COP(=O)(O)OP(=O)(O)OP(=O)(O)O)C[C@@H]34)c2n1 (stereo not given in full) | 23 nM | 3.7 nM | –
6 | CNc1ncnc2c1ncn2C1C(O)C(O)[C@@]2(COP(=O)(O)OP(=O)(O)OP(=O)(O)O)C[C@@H]12 (stereo not given in full) | 33 nM | 92 nM | EC50 (P2Y purinoceptor 2 [10]): 0.197 µM
7 | CNc1nc(Cl)nc2c1ncn2C1C(O)C(O)[C@@]2(COP(=O)(O)OP(=O)(O)OP(=O)(O)O)C[C@@H]12 (stereo not given in full) | 9 nM | 6 nM | EC50 (P2Y purinoceptor 2 [10]): 8.4 µM
8 | Nc1ncnc2c1ncn2[C@@H]1O[C@H](COP(=O)(O)O)[C@@H](O)[C@H]1O | – | – | NE [8]: inactive; Activity (Rattus norvegicus): 100%
9 | Nc1ncnc2c1ncn2[C@H]1[C@H](O)[C@H](O)[C@@]2(COP(=O)(O)O)C[C@H]12 | – | – | Activity (Rattus norvegicus): 0.14%; NE [11]: inactive

Second part, led by results:

Row | EC50 (P2Y purinoceptor 1 [1]) | EC50 (P2Y purinoceptor 1 [5]) | SMILES | also measured
10 | 1890 nM | 3900 nM | Nc1nc(Cl)nc2c1ncn2[C@H]1[C@H](O)[C@H](O)[C@@]2(COP(=O)(O)O)C[C@@H]12 | –
11 | – | 36.6 nM | C[S+]([O-])c1nc(N)c2ncn([C@H]3[C@H](O)[C@H](O)[C@@]4(COP(=O)(O)O)C[C@H]34)c2n1 (stereo not given in full) | –
12 | 590 nM | 1190 nM | CSc1nc(N)c2ncn([C@H]3[C@H](O)[C@H](O)[C@@]4(COP(=O)(O)O)C[C@@H]34)c2n1 | NE [4]: inactive

— ChEMBL document CHEMBL1135410, “Adenine nucleotide analogues locked in a Northern methanocarba conformation: enhanced stability and potency as P2Y(1) receptor agonists” (J Med Chem, 2002)
